Assay results from ChEMBL document CHEMBL1121910, “N-(Methanesulfonyl)-16-phenoxyprostaglandincarboxamides: tissue-selective, uterine stimulants” (1981).

Experiments:
[1] = system: Rattus norvegicus; assay: Relative potency (50 ug/kg) for inhibition of pentagastrin-stimulated gastric acid secretion in anesthetized rats; assay type: functional, Stomach
[2] = system: Mus musculus; assay: Relative potency of compound versus PGE-2 (0.3-3.0mg/mL, iv)for induction of diarrhoea in conscious mice; assay type: functional
Outline: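 Groups of six conscious mice, iv. Relative potency was estimated from concentration-response curves for diarrhea induction against PGE2 given at 0.3–3.0 mg/kg iv.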

[3] = system: Cavia porcellus; assay: Relative ability to cause abortion in conscious guinea pigs compared to PGE-2.; assay type: functional
[4] = species: Cavia porcellus; assay: Relative spasmogenic potency in an in vitro guinea pig uteri assay.; assay type: functional
[5] = system: Cavia porcellus; assay: Percent protection against histamine-induced bronchoconstriction in conscious guinea pig.; assay type: functional; design: concentration or dose not given beside the values
[6] = system: Canis familiaris; assay: Compound versus PGE-2 (0.1 ug/kg, iv) was tested for effects on blood pressure in anesthetized dogs; assay type: functional, Canis lupus familiaris
Outline: (§1)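 Anesthetized dogs responsive to PGE2 (at least two per compound); iv dosing. Blood pressure threshold dose expressed relative to PGE2 reference at 0.1 μg/kg iv; direction noted as depressor (−) or pressor (+).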

[7] = system: Mus musculus; assay: Relative potency of compound versus PGE-2 (0.3-3.0mg/mL, iv) for induction of diarrhoea in conscious mice; Depressor; assay type: functional
[8] = system: Canis familiaris; assay: Compound versus PGE-2 (0.1 ug/kg, iv) was tested for effects on blood pressure in anesthetized dogs; Depressor; assay type: functional, Canis lupus familiaris; outline: as §1
[9] = system: Mus musculus; assay: Relative potency of compound versus PGE-2 (0.3-3.0mg/mL, iv) for induction of diarrhoea in conscious mice; NE = no effect at 10 times the ED50 for PGE-2; assay type: functional, organism-based
[10] = system: Mus musculus; assay: Relative potency of compound versus PGE-2 (0.3-3.0mg/mL, iv) for induction of diarrhoea in conscious mice; NE = no effect at one tenth the minimum effective dose for PGE-2; assay type: functional, organism-based
[11] = system: Canis familiaris; assay: Compound versus PGE-2 (0.1 ug/kg, iv) was tested for effects on blood pressure in anesthetized dogs; Pressor; assay type: functional, Canis lupus familiaris; outline: as §1

SMILES	Relative potency [1]	Relative potency [2]	Relative potency [3]	Relative potency [4]	Protection [5] [%]	Relative potency [6]	Relative potency [7]	Relative potency [8]	Relative potency [9]	Relative potency [10]	Relative threshold dose [8]	Relative threshold dose [11]
CCCCC[C@H](O)/C=C/[C@H]1[C@H](O)CC(=O)[C@@H]1C/C=C\CCCC(=O)O [DINOPROSTONE]	100	100	100	100	100	–	–	–	–	–	–	–
CS(=O)(=O)NC(=O)CCC/C=C\C[C@H]1C(=O)C[C@@H](O)C1/C=C/[C@@H](O)CCc1ccccc1 (stereo not given in full)	–	–	<100	75	0	2.5	2.5	–	–	–	–	–
CS(=O)(=O)NC(=O)CCC/C=C\C[C@H]1C(=O)C[C@@H](O)[C@@H]1/C=C/[C@@H](O)COc1ccccc1 [SULPROSTONE]	450	–	3000	115	10	–	–	0.5	–	–	–	–
COc1cccc(OC[C@H](O)/C=C/C2[C@H](O)CC(=O)[C@@H]2C/C=C\CCCC(=O)NS(C)(=O)=O)c1 (stereo not given in full)	0	–	<1000	1	25	<0.5	–	–	No effect	–	–	–
Cc1cccc(OC[C@H](O)/C=C/C2[C@H](O)CC(=O)[C@@H]2C/C=C\CCCC(=O)NS(C)(=O)=O)c1 (stereo not given in full)	125	–	<1000	4	44	–	–	0.5	–	No effect	–	–
COc1ccc(OC[C@H](O)/C=C/C2[C@H](O)CC(=O)[C@@H]2C/C=C\CCCC(=O)NS(C)(=O)=O)cc1 (stereo not given in full)	600	–	< 1000	10	13	<0.5	–	–	–	–	–	–
CS(=O)(=O)NC(=O)CCC/C=C\C[C@H]1C(=O)C[C@@H](O)C1/C=C/[C@@H](O)COc1cccc(Cl)c1 (stereo not given in full)	140	–	1000	46	28	–	–	–	–	–	–	–
CS(=O)(=O)NC(=O)CCC/C=C\C[C@H]1C(=O)C=CC1/C=C/[C@@H](O)COc1ccccc1 (stereo not given in full)	200	10	<100	0.2	9	–	–	–	–	–	2.5	–
CS(=O)(=O)NC(=O)CCC/C=C\C[C@@H]1C(/C=C/[C@@H](O)COc2ccccc2)[C@H](O)C[C@@H]1O (stereo not given in full)	–	–	1000	10	3	10	–	–	–	–	–	–
CS(=O)(=O)NC(=O)CCC/C=C\C[C@H]1C(=O)C[C@@H](O)C1/C=C/[C@@H](O)COc1cccc(C(F)(F)F)c1 (stereo not given in full)	–	–	<100	0.5	16	<0.5	–	–	–	No effect	–	–
O=C(O)CCC/C=C\C[C@H]1C(=O)C[C@@H](O)C1/C=C/[C@@H](O)COc1ccccc1 (stereo not given in full)	530	150	300	75	9	–	–	–	–	–	10	–
CS(=O)(=O)NC(=O)CCC/C=C\C[C@H]1C(=O)C[C@@H](O)C1/C=C/[C@@H](O)COc1ccc(Cl)cc1 (stereo not given in full)	1200	–	10000	90	9	–	–	0.5	–	–	–	–
CS(=O)(=O)NC(=O)CCC/C=C\C[C@H]1C(=O)C[C@@H](O)C1/C=C/[C@@H](O)COc1ccc(F)cc1 (stereo not given in full)	–	–	3000	120	3	–	–	–	–	–	–	–
CCCCC(C)(C)[C@H](O)/C=C/C1[C@H](O)CC(=O)[C@@H]1C/C=C\CCCC(=O)O (stereo not given in full)	400	5300	<100	33	41	–	–	–	–	–	10	–
CS(=O)(=O)NC(=O)CCC/C=C\CC1=C(/C=C/[C@@H](O)COc2ccccc2)CCC1=O	80	60	<100	1.2	0	–	–	–	–	–	–	10
CCS(=O)(=O)NC(=O)CCC/C=C\C[C@H]1C(=O)C[C@@H](O)C1/C=C/[C@@H](O)COc1ccccc1 (stereo not given in full)	–	–	3000	85	9	–	–	1	–	–	–	–
O=C(CCC/C=C\C[C@H]1C(=O)C[C@@H](O)C1/C=C/[C@@H](O)COc1ccccc1)NS(=O)(=O)c1ccccc1 (stereo not given in full)	370	–	1000	5	13	<0.5	–	–	–	–	–	–
CS(=O)(=O)NC(=O)CCC/C=C\C[C@H]1C(=O)C[C@@H](O)C1/C=C/[C@@H](O)COc1cccs1 (stereo not given in full)	–	–	300	50	28	0.5	–	–	–	–	–	–
